The values that follow come from ChEMBL document CHEMBL4765342, “Substituted benzothiophene and benzofuran derivatives as a novel class of bone morphogenetic Protein-2 upregulators: Synthesis, anti-osteoporosis efficacies in ovariectomized rats and a zebrafish model, and ADME properties” (Eur J Med Chem, 2020).

The subject of data set [1] is Rattus norvegicus. Kind of data set: Antiosteoporotic activity in Sprague-Dawley rat model of OVX-induced bone loss assessed as increase in trabecular bone mineral density at 30 mg/kg, ig administered for 3 months with 1 day break after 6 consecutive days administration. The data set is classed as functional, organism-based. The gist of the method:
(§1)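 Female SD rats given bilateral ovariectomy (sham: fat tissue removed instead), adapted 1 week beforehand; dosing began on postoperative day 10, n = 10 per group. Test drugs as 3 mg/mL suspension by gavage; raloxifene hydrochloride at 0.5 mg/mL. Controls got water. Tetracycline 30 mg/kg ip 16 and 3 days before euthanasia. Tibia stained sections give trabecular morphology and TBV%. BMD of L4-6 measured by densitometry under pentobarbital 45 mg/kg anaesthesia. Reported as mean ± SD.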

The test system of data set [2] is Rattus norvegicus. Description: Antiosteoporotic activity in Sprague-Dawley rat model of OVX-induced bone loss assessed as increase in trabecular bone volume at 30 mg/kg, ig administered for 3 months with 1 day break after 6 consecutive days administration. The data set is classed as functional, organism-based. The gist of the method: as §1
For data set [3], the system named is Rattus norvegicus. Kind of data set: Antiosteoporotic activity in Sprague-Dawley rat model of OVX-induced bone loss assessed as increase in thickness of trabeculae at 30 mg/kg, ig administered for 3 months with 1 day break after 6 consecutive days administration. The data set is classed as functional, organism-based. Put shortly:
as §1

For data set [4], the system named is Rattus norvegicus. Kind of data set: Antiosteoporotic activity in Sprague-Dawley rat model of OVX-induced bone loss assessed as narrowed gap between trabeculae at 30 mg/kg, ig administered for 3 months with 1 day break after 6 consecutive days administration. The data set is classed as functional, organism-based. Put shortly:
as §1

For data set [5], the system named is Rattus norvegicus. Kind of data set: Antiosteoporotic activity in Sprague-Dawley rat model of OVX-induced bone loss assessed as increase in number of trabeculae at 30 mg/kg, ig administered for 3 months with 1 day break after 6 consecutive days administration. The data set is classed as functional, organism-based. The gist of the method: as §1
The subject of data set [6] is Rattus norvegicus. Kind of data set: Antiosteoporotic activity in Sprague-Dawley rat model of OVX-induced bone loss assessed as increase in trabecular bone mineral density at 5 mg/kg, ig administered for 3 months with 1 day break after 6 consecutive days administration. The data set is classed as functional, organism-based. The gist of the method:
as §1

For data set [7], the system named is Rattus norvegicus. Kind of data set: Antiosteoporotic activity in Sprague-Dawley rat model of OVX-induced bone loss assessed as increase in number of trabeculae at 5 mg/kg, ig administered for 3 months with 1 day break after 6 consecutive days administration. The data set is classed as functional, organism-based. The gist of the method:
as §1

The test system of data set [8] is Rattus norvegicus. Kind of data set: Antiosteoporotic activity in Sprague-Dawley rat model of OVX-induced bone loss assessed as increase in trabecular bone volume at 5 mg/kg, ig administered for 3 months with 1 day break after 6 consecutive days administration. The data set is classed as functional, organism-based. The gist of the method: as §1
In data set [9] the test system is Rattus norvegicus. Kind of data set: Antiosteoporotic activity in Sprague-Dawley rat model of OVX-induced bone loss assessed as increase in thickness of trabeculae at 5 mg/kg, ig administered for 3 months with 1 day break after 6 consecutive days administration. The data set is classed as functional, organism-based. The gist of the method:
as §1

The test system of data set [10] is Rattus norvegicus. Description: Antiosteoporotic activity in Sprague-Dawley rat model of OVX-induced bone loss assessed as narrowed gap between trabeculae at 5 mg/kg, ig administered for 3 months with 1 day break after 6 consecutive days administration. The data set is classed as functional, organism-based. Put shortly:
as §1

A short description of data set [11]: Solubility in PBS buffer at pH 7.4 assessed as precipitation of compound at 312.5 nM. The data set is classed as physicochemical. The conditions noted are these: pH 7.4, 0.3125 µM.
Data set [12] is described as follows: Toxicity in BALB/c mouse assessed as necrosis in renal tubular epithelial cells at 50 to 100 mg/kg, ig administered for 14 days. The data set is classed as organism-based. The conditions noted are these: in vivo, po, 336 h, dose 50-100 mg/kg, time 14 day. Put shortly: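 BALB/c mice, 10 per group: untreated blank group plus low (50 mg/kg) and high (100 mg/kg) dose groups, intragastric once daily for 14 days. Hair, behaviour and neurological signs monitored throughout. At day 14 mice were weighed and dissected. Kidney and liver tissue was fixed in 3 mm pieces, dehydrated through graded alcohol, cleared in xylene, embedded in paraffin, sectioned and examined histopathologically.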

The nature of data set [13]: Solubility in PBS buffer at pH 7.4 assessed as precipitation of compound at 10000 nM. The data set is classed as physicochemical. The note with it: pH 7.4, 10 µM.
The nature of data set [14]: Solubility in PBS buffer at pH 7.4 assessed as precipitation of compound at 156.25 nM. The data set is classed as physicochemical. The note with it: pH 7.4, 0.15625 µM.
Data set [15] is described as follows: Toxicity in BALB/c mouse assessed as gait disturbance at 50 to 100 mg/kg, ig administered for 14 days. The data set is classed as organism-based. The note with it: in vivo, po, 336 h, dose 50-100 mg/kg, time 14 day. Put shortly: (§2)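 BALB/c mice, 10 per group, gavaged daily for 14 days at 50 or 100 mg/kg; blank control group included. Hair, behaviour and neurological signs (fremitus, convulsion, spasm, gait disturbance) were observed. At day 14, mice were weighed and given routine blood tests and serum biochemistry (ALT, AST, urea, creatinine; n = 10). Liver and kidney were examined on paraffin-embedded histology sections.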

The nature of data set [16]: Toxicity in BALB/c mouse assessed as effect on liver megakaryocyte at 50 to 100 mg/kg, ig administered for 14 days. The data set is classed as organism-based. The conditions noted are these: in vivo, po, 336 h, dose 50-100 mg/kg, time 14 day. The gist of the method: as §2
Data set [17] can be described thus: Toxicity in BALB/c mouse assessed as effect on hair at 50 to 100 mg/kg, ig administered for 14 days. The data set is classed as organism-based. The note with it: in vivo, po, 336 h, dose 50-100 mg/kg, time 14 day. The gist of the method: as §2
Data set [18] is described as follows: Toxicity in BALB/c mouse assessed as hepatocyte necrotic foci at 50 to 100 mg/kg, ig administered for 14 days. The note with it: in vivo, po, 336 h, dose 50-100 mg/kg, time 14 day. The data set is classed as organism-based. Put shortly: as §2
Data set [19] is described as follows: Solubility in PBS buffer at pH 7.4 assessed as precipitation of compound at 2500 nM. The conditions noted are these: pH 7.4, 2.5 µM. The data set is classed as physicochemical.
Data set [20] can be described thus: Toxicity in BALB/c mouse assessed as muscle spasm at 50 to 100 mg/kg, ig administered for 14 days. The note with it: in vivo, po, 336 h, dose 50-100 mg/kg, time 14 day. The data set is classed as organism-based. Put shortly:
as §2

Data set [21] in a line: Permeability across apical to basolateral side in human Caco-2 cells assessed as […] yellow leakage at 10 uM incubated for 2 hrs LC-MS/MS analysis. The data set is classed as ADME, cell-based. The conditions noted are these: caco-2, 2 h. The gist of the method: (§3)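 Caco-2 monolayers, apical to basolateral direction. Plates preincubated 30 min at 37 °C, then exposed to 10 µM compound for 2 h at 37 °C without shaking. Donor and receiver samples were quenched, centrifuged and measured by LC/MS/MS, in duplicate. Papp calculated from receiver concentration, area and time. Monolayer integrity checked by TEER and by Lucifer yellow leakage (30 min, 37 °C, ex 485/em 530 nm).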
(Passage across Caco-2 layers is used to estimate intestinal permeability.)

The nature of data set [22]: Permeability across apical to basolateral side in human Caco-2 cells assessed as transepithelial electrical resistance at 10 uM incubated for 2 hrs LC-MS/MS analysis. The data set is classed as ADME, cell-based. The note with it: caco-2, 2 h. The gist of the method:
as §3

Data set [23] is described as follows: Toxicity in BALB/c mouse assessed as hepatocyte nucleus mitosis at 50 to 100 mg/kg, ig administered for 14 days. The data set is classed as organism-based. The conditions noted are these: in vivo, po, 336 h, dose 50-100 mg/kg, time 14 day. The gist of the method: as §2
The nature of data set [24]: Solubility in PBS buffer at pH 7.4 assessed as precipitation of compound at 5000 nM. The data set is classed as physicochemical. The note with it: pH 7.4, 5 µM.
Data set [25] is described as follows: Toxicity in BALB/c mouse assessed as effect on body weight at 50 to 100 mg/kg, ig administered for 14 days. The note with it: in vivo, po, 336 h, dose 50-100 mg/kg, time 14 day. The data set is classed as organism-based. The gist of the method:
as §2

Data set [26] in a line: Apparent permeability across apical to basolateral side in human Caco-2 cells at 10 uM incubated for 2 hrs LC-MS/MS analysis. The data set is classed as ADME, cell-based. The conditions noted are these: Caco-2. Put shortly: as §3
Data set [27] in a line: Solubility in PBS buffer at pH 7.4 assessed as precipitation of compound at 625 nM. The data set is classed as physicochemical. The note with it: pH 7.4, 0.625 µM.
Data set [28] in a line: Hepatotoxicity in BALB/c mouse assessed as effect on serum ALT level at 50 to 100 mg/kg, ig administered for 14 days. The data set is classed as toxicity, organism-based. The note with it: in vivo, po, 336 h, dose 50-100 mg/kg, time 14 day. The gist of the method:
as §2

Data set [29] is described as follows: Renal toxicity in BALB/c mouse assessed as effect on serum urea level at 50 to 100 mg/kg, ig administered for 14 days. The data set is classed as organism-based. The conditions noted are these: in vivo, po, 336 h, dose 50-100 mg/kg, time 14 day. The gist of the method:
as §2

Data set [30] can be described thus: Toxicity in BALB/c mouse assessed as effect on behavioral change at 50 to 100 mg/kg, ig administered for 14 days. The conditions noted are these: in vivo, po, 336 h, dose 50-100 mg/kg, time 14 day. The data set is classed as organism-based. The gist of the method: as §2
Data set [31] in a line: Renal toxicity in BALB/c mouse assessed as effect on serum creatinine level at 50 to 100 mg/kg, ig administered for 14 days. The data set is classed as organism-based. The conditions noted are these: in vivo, po, 336 h, dose 50-100 mg/kg, time 14 day. The gist of the method: as §2
The nature of data set [32]: Toxicity in BALB/c mouse assessed as convulsion at 50 to 100 mg/kg, ig administered for 14 days. The note with it: in vivo, po, 336 h, dose 50-100 mg/kg, time 14 day. The data set is classed as organism-based. The gist of the method: as §2
Data set [33] in a line: Toxicity in BALB/c mouse assessed as inflammatory infiltration in liver at 50 to 100 mg/kg, ig administered for 14 days. The conditions noted are these: in vivo, po, 336 h, dose 50-100 mg/kg, time 14 day. The data set is classed as organism-based. Put shortly:
as §2

Data set [34] in a line: Hepatotoxicity in BALB/c mouse assessed as effect on serum AST level at 50 to 100 mg/kg, ig administered for 14 days. The conditions noted are these: in vivo, po, 336 h, dose 50-100 mg/kg, time 14 day. The data set is classed as toxicity, organism-based. Put shortly:
as §2

The nature of data set [35]: Toxicity in BALB/c mouse assessed as fremitus at 50 to 100 mg/kg, ig administered for 14 days. The data set is classed as organism-based. The note with it: in vivo, po, 336 h, dose 50-100 mg/kg, time 14 day. Put shortly: as §2

Calls of active or inactive are those of the source. The calls are words filed in the database; no cut-off is given here.

As to `COc1ccc2cc(C(=O)OCCN(C)C)oc2c1`, the outcome in the data set on Rattus norvegicus [1], in the data set with Rattus norvegicus [2], with Rattus norvegicus [3], in the data set with Rattus norvegicus [4] and in the data set with Rattus norvegicus [5] was Active.
Regarding `O=C(c1ccc(OCCN2CCCCC2)cc1)c1c(-c2ccc(O)cc2)sc2cc(O)ccc12`, the outcome in the data set with Rattus norvegicus [6], in the data set on Rattus norvegicus [7], in the data set with Rattus norvegicus [8], in the data set with Rattus norvegicus [9] and with Rattus norvegicus [10] was Active.
Regarding `CCOC(=O)c1cc2ccc(OC)cc2o1`, the solubility entry in data set [11] is given as “Soluble”; in [13] it was “Insoluble”; in data set [14], “Soluble”; in data set [19], “Insoluble”; in data set [24] it was “Insoluble”; in [27] it was “Soluble”. Besides, the Activity result in data set [12] is given as “Toxic”; in data set [15], “Non-Toxic”; in data set [16], “Toxic”; in data set [17], “Non-Toxic”; in data set [18] it was “Toxic”; in [20], “Non-Toxic”. Besides, the Activity in data set [21] is 0.152%; in data set [22], 373 Ω·cm²; in data set [23] it was “Toxic”; in data set [25], “Non-Toxic”; in data set [28] it was “Non-Toxic”; in data set [29] it was “Non-Toxic”. Moreover, the Activity result was “Non-Toxic” in data set [30]; “Non-Toxic” in data set [31]; “Non-Toxic” in data set [32]; “Toxic” in [33]; “Non-Toxic” in data set [34]; “Non-Toxic” in data set [35]. Further, the outcome in the data set with Rattus norvegicus [1], with Rattus norvegicus [2], in the data set on Rattus norvegicus [3], in the data set with Rattus norvegicus [4] and in the data set on Rattus norvegicus [5] was Active. Moreover, in [26], the Papp A→B at 2 h, 10 µM is < 0.00247 ×10⁻⁶ cm/s.

By Papp A→B is commonly meant the apparent permeability from the apical to the basolateral side of a cell layer.
